Measurements published in ChEMBL document CHEMBL4373653, “FgaPT2, a biocatalytic tool for alkyl-diversification of indole natural products” (Medchemcomm, 2019).
Activity calls are given as the source filed them. The calls are words filed in the database; no cut-off is given here.

Columns and labels:
[1] = biological target: T1, Tryptophan dimethylallyltransferase (Neosartorya fumigata (strain ATCC MYA-4609 / Af293 / CBS 101355 / FGSCA1100) (Aspergillus fumigatus)) (UniProt Q50EL0); assay: Substrate activity at recombinant N-terminal His6-fusion tagged Aspergillus fumigatus FgaPT2 expressed in Escherichia coli BL21 (DE3) assessed as alkylation of L-tryptophan by measuring product formation at pH 7.5 in Tris buffer after 16 hrs by RP-HPLC analysis
T1 sequence (whole entry): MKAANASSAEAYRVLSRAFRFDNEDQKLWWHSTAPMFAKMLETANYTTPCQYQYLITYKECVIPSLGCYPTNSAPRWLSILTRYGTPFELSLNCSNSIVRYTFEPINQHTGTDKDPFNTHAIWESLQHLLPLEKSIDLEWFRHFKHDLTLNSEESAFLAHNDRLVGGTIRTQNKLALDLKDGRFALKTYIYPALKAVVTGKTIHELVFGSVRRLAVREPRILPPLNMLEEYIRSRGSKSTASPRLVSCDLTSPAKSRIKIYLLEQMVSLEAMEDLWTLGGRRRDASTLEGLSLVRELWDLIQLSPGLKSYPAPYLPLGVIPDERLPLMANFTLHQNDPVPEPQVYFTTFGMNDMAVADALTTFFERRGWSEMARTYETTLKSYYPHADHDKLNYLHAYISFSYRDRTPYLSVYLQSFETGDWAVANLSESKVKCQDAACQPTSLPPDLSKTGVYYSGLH
How it was run: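 The enzyme was codon-optimized and purified by Ni-NTA. Reaction: 1.2 mM alkyl-PP donor, 1 mM L-Trp, 5 μM FgaPT2 in 25 mM Tris pH 7.5, 5 mM MgCl2, 50 mM KCl, 35 °C for 16 h. It was quenched with an equal volume of methanol and centrifuged. Analysis was by RP-HPLC (C18, water/0.1% TFA–acetonitrile gradient, A254). Negative controls omitted the enzyme or the donor.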

[2] = tested on: HCT-116; assay: Cytotoxicity against human HCT116 cells incubated for 48 hrs by Celltiter-blue assay; format: cell-based; details: HCT-116, 48 h
How it was run: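 HCT-116 cells, 2.0e3 per well in McCoy's medium, grown 24 h. A baseline CellTiter-Blue reading (90 min, 37 °C; ex 544/em 590 nm) was taken at treatment. Serial dilutions were added at 4X in medium and incubated 48 h, then read again with CellTiter-Blue. Growth was expressed relative to untreated cells, four-parameter dose-response fit to IC50, n = 2, Taxol internal control.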

[3] = substrate: C/C(Cl)=C/COP(=O)(O)OP(=O)(O)O; details: Aspergillus fumigatus Af293
[4] = substrate: C/C=C/C=C(\C)COP(=O)(O)OP(=O)(O)O; details: Aspergillus fumigatus Af293
[5] = substrate: C/C=C/COP(=O)(O)OP(=O)(O)O; details: Aspergillus fumigatus Af293
[6] = substrate: C=C/C=C(\C)COP(=O)(O)OP(=O)(O)O; details: Aspergillus fumigatus Af293
[7] = substrate: C=C/C=C/COP(=O)(O)OP(=O)(O)O; details: Aspergillus fumigatus Af293
[8] = substrate: CC(C)=C/C=C/COP(=O)(O)OP(=O)(O)O; details: Aspergillus fumigatus Af293
[9] = substrate: CC/C(C)=C/COP(=O)(O)OP(=O)(O)O; details: Aspergillus fumigatus Af293
[10] = substrate: CCC(=CCOP(=O)(O)OP(=O)(O)O)CC; details: Aspergillus fumigatus Af293
[11] = substrate: COc1cccc(COP(=O)(O)OP(=O)(O)O)c1; details: Aspergillus fumigatus Af293
[12] = substrate: COc1ccccc1COP(=O)(O)OP(=O)(O)O; details: Aspergillus fumigatus Af293
[13] = substrate: O=P(O)(O)OP(=O)(O)OCC1=CCCCC1; details: Aspergillus fumigatus Af293
[14] = substrate: O=P(O)(O)OP(=O)(O)OCC=C1CCCC1; details: Aspergillus fumigatus Af293
[15] = substrate: O=P(O)(O)OP(=O)(O)OCC=C1CCCCC1; details: Aspergillus fumigatus Af293
[16] = substrate: O=P(O)(O)OP(=O)(O)OCc1ccc(Br)cc1; details: Aspergillus fumigatus Af293
[17] = substrate: O=P(O)(O)OP(=O)(O)OCc1ccc(Cl)cc1; details: Aspergillus fumigatus Af293
[18] = substrate: O=P(O)(O)OP(=O)(O)OCc1ccc(F)cc1; details: Aspergillus fumigatus Af293
[19] = substrate: O=P(O)(O)OP(=O)(O)OCc1ccccc1; details: Aspergillus fumigatus Af293
[20] = substrate: C/C=C/COP(=O)(O)OP(=O)(O)O; details: Aspergillus fumigatus Af293; remark: listed apart in the source
[21] = substrate: CCC(=CCOP(=O)(O)OP(=O)(O)O)CC; details: Aspergillus fumigatus Af293; remark: listed apart in the source
[22] = substrate: COc1cccc(COP(=O)(O)OP(=O)(O)O)c1; details: Aspergillus fumigatus Af293; remark: listed apart in the source
[23] = substrate: COc1ccccc1COP(=O)(O)OP(=O)(O)O; details: Aspergillus fumigatus Af293; remark: listed apart in the source
[24] = substrate: O=P(O)(O)OP(=O)(O)OCC=C1CCCC1; details: Aspergillus fumigatus Af293; remark: listed apart in the source
[25] = substrate: O=P(O)(O)OP(=O)(O)OCC=C1CCCCC1; details: Aspergillus fumigatus Af293; remark: listed apart in the source
[26] = substrate: O=P(O)(O)OP(=O)(O)OCc1ccc(Br)cc1; details: Aspergillus fumigatus Af293; remark: listed apart in the source
[27] = substrate: O=P(O)(O)OP(=O)(O)OCc1ccc(F)cc1; details: Aspergillus fumigatus Af293; remark: listed apart in the source
[28] = substrate: O=P(O)(O)OP(=O)(O)OCc1ccccc1; details: Aspergillus fumigatus Af293; remark: listed apart in the source
[29] = substrate: C/C(Br)=C/COP(=O)(O)OP(=O)(O)O; details: Aspergillus fumigatus Af293
[30] = substrate: C/C(Cl)=C/COP(=O)(O)OP(=O)(O)O; details: Aspergillus fumigatus Af293; remark: listed apart in the source
[31] = substrate: C/C=C/C=C(\C)COP(=O)(O)OP(=O)(O)O; details: Aspergillus fumigatus Af293; remark: listed apart in the source
[32] = substrate: C/C=C/COP(=O)(O)OP(=O)(O)O; details: Aspergillus fumigatus Af293; remark: listed apart in the source
[33] = substrate: C=C/C=C(\C)COP(=O)(O)OP(=O)(O)O; details: Aspergillus fumigatus Af293; remark: listed apart in the source
[34] = substrate: C=C/C=C/COP(=O)(O)OP(=O)(O)O; details: Aspergillus fumigatus Af293; remark: listed apart in the source
[35] = substrate: CC(C)=C/C=C/COP(=O)(O)OP(=O)(O)O; details: Aspergillus fumigatus Af293; remark: listed apart in the source
[36] = substrate: CC/C(C)=C/COP(=O)(O)OP(=O)(O)O; details: Aspergillus fumigatus Af293; remark: listed apart in the source
[37] = substrate: CCC(=CCOP(=O)(O)OP(=O)(O)O)CC; details: Aspergillus fumigatus Af293; remark: listed apart in the source
[38] = substrate: COc1cccc(COP(=O)(O)OP(=O)(O)O)c1; details: Aspergillus fumigatus Af293; remark: listed apart in the source
[39] = substrate: COc1ccccc1COP(=O)(O)OP(=O)(O)O; details: Aspergillus fumigatus Af293; remark: listed apart in the source
[40] = substrate: O=P(O)(O)OP(=O)(O)OCC1=CCCCC1; details: Aspergillus fumigatus Af293; remark: listed apart in the source
[41] = substrate: O=P(O)(O)OP(=O)(O)OCC=C1CCCC1; details: Aspergillus fumigatus Af293; remark: listed apart in the source
[42] = substrate: O=P(O)(O)OP(=O)(O)OCC=C1CCCCC1; details: Aspergillus fumigatus Af293; remark: listed apart in the source
[43] = substrate: O=P(O)(O)OP(=O)(O)OCc1ccc(Br)cc1; details: Aspergillus fumigatus Af293; remark: listed apart in the source
[44] = substrate: O=P(O)(O)OP(=O)(O)OCc1ccc(Cl)cc1; details: Aspergillus fumigatus Af293; remark: listed apart in the source
[45] = substrate: O=P(O)(O)OP(=O)(O)OCc1ccc(F)cc1; details: Aspergillus fumigatus Af293; remark: listed apart in the source
[46] = substrate: O=P(O)(O)OP(=O)(O)OCc1ccccc1; details: Aspergillus fumigatus Af293; remark: listed apart in the source

`COc1ccc(COP(=O)(O)OP(=O)(O)O)c(OC)c1` was tested, and the Activity [1] was “inactive”.

For `Cc1ccc(COP(=O)(O)OP(=O)(O)O)cc1`, the Activity [1] was “inactive”.

In the case of `CC(C)=CCc1ccc2[nH]c3c4[nH]c5ccccc5c4c4c(c3c2c1)C(=O)NC4O` (stereo not given), the IC50 [2] is reported as 62 µM.

`CCC(=CCc1ccc2[nH]c3c4[nH]c5ccccc5c4c4c(c3c2c1)C(=O)NC4O)CC` (stereo not given) was tested, and the IC50 [2] was 35 µM.

With `CC(=O)COP(=O)(O)OP(=O)(O)O` the Activity [1] was “inactive”.

In the case of `COc1ccc(COP(=O)(O)OP(=O)(O)O)cc1`, the Activity [1] is reported as “inactive”.

`C=C(C)COP(=O)(O)OP(=O)(O)O` was tested, and the Activity [1] was “inactive”.

`CC/C(C)=C/Cc1ccc2[nH]c3c4[nH]c5ccccc5c4c4c(c3c2c1)C(=O)NC4O` (stereo not given) gave an IC50 [2] of 38 µM.

`O=C1NC(O)c2c1c1c3cc(CC=C4CCCC4)ccc3[nH]c1c1[nH]c3ccccc3c21` (stereo not given) was tested, and the IC50 [2] was 58 µM.

`COc1cc(COP(=O)(O)OP(=O)(O)O)cc(OC)c1OC` was tested, and the Activity [1] was “inactive”.

`O=C1NC(O)c2c1c1c3cc(CC=C4CCCCC4)ccc3[nH]c1c1[nH]c3ccccc3c21` (stereo not given) showed an IC50 [2] of 31 µM.

For `O=[N+]([O-])c1ccc(COP(=O)(O)OP(=O)(O)O)cc1`, the Activity [1] was “inactive”.

`O=C1NC(O)c2c1c1c3ccccc3[nH]c1c1[nH]c3ccccc3c21` (stereo not given) gave an IC50 [2] of 11 µM.

For `O=P(O)(O)OP(=O)(O)OCc1cc(F)cc(F)c1`, the Activity [1] was “inactive”.

Work on `O=C1NC(O)c2c1c1c3cc(CC4=CCCCC4)ccc3[nH]c1c1[nH]c3ccccc3c21` (stereo not given) yielded an IC50 [2] of 61 µM.

In the case of `COc1ccc(COP(=O)(O)OP(=O)(O)O)cc1OC`, the Activity [1] is reported as “inactive”.

B1: Tryptophan dimethylallyltransferase (Neosartorya fumigata (strain ATCC MYA-4609 / Af293 / CBS 101355 / FGSCA1100) (Aspergillus fumigatus)), Q50EL0 (protein)
chain: MKAANASSAEAYRVLSRAFRFDNEDQKLWWHSTAPMFAKMLETANYTTPCQYQYLITYKECVIPSLGCYPTNSAPRWLSILTRYGTPFELSLNCSNSIVRYTFEPINQHTGTDKDPFNTHAIWESLQHLLPLEKSIDLEWFRHFKHDLTLNSEESAFLAHNDRLVGGTIRTQNKLALDLKDGRFALKTYIYPALKAVVTGKTIHELVFGSVRRLAVREPRILPPLNMLEEYIRSRGSKSTASPRLVSCDLTSPAKSRIKIYLLEQMVSLEAMEDLWTLGGRRRDASTLEGLSLVRELWDLIQLSPGLKSYPAPYLPLGVIPDERLPLMANFTLHQNDPVPEPQVYFTTFGMNDMAVADALTTFFERRGWSEMARTYETTLKSYYPHADHDKLNYLHAYISFSYRDRTPYLSVYLQSFETGDWAVANLSESKVKCQDAACQPTSLPPDLSKTGVYYSGLH
Work on B1 yielded a kcat [3] of 0.0217 s⁻¹, a kcat [4] of 0.282 s⁻¹ and a kcat [5] of 0.0095 s⁻¹. It also gave a kcat [6] of 0.337 s⁻¹, a kcat [7] of 0.433 s⁻¹ and a kcat [8] of 0.467 s⁻¹. For the same molecule, the kcat [9] was 0.165 s⁻¹, the kcat [10] was 0.108 s⁻¹ and the kcat [11] was 0.00283 s⁻¹. It also gave a kcat [12] of 0.0322 s⁻¹, a kcat [13] of 0.00267 s⁻¹ and a kcat [14] of 0.084 s⁻¹. The kcat [15] was 0.0533 s⁻¹, the kcat [16] was 0.00223 s⁻¹ and the kcat [17] was 0.00327 s⁻¹. The kcat [18] was 0.0046 s⁻¹, the kcat [19] was 0.0227 s⁻¹ and the Km [20] was 140 µM. The Km [21] was 370 µM, the Km [22] was 730 µM and the Km [23] was 570 µM. It also gave a Km [24] of 310 µM, a Km [25] of 1400 µM and a Km [26] of 320 µM. It also gave a Km [27] of 400 µM, a Km [28] of 220 µM and a kcat/Km [29] of 21.7 M⁻¹ s⁻¹. It also gave a kcat/Km [30] of 41.7 M⁻¹ s⁻¹, a kcat/Km [31] of 200 M⁻¹ s⁻¹ and a kcat/Km [32] of 65 M⁻¹ s⁻¹. It also gave a kcat/Km [33] of 267 M⁻¹ s⁻¹, a kcat/Km [34] of 650 M⁻¹ s⁻¹ and a kcat/Km [35] of 433 M⁻¹ s⁻¹. For the same molecule, the kcat/Km [36] was 350 M⁻¹ s⁻¹, the kcat/Km [37] was 283 M⁻¹ s⁻¹ and the kcat/Km [38] was 3.83 M⁻¹ s⁻¹. For the same molecule, the kcat/Km [39] was 56.7 M⁻¹ s⁻¹, the kcat/Km [40] was 16.7 M⁻¹ s⁻¹ and the kcat/Km [41] was 267 M⁻¹ s⁻¹. For the same molecule, the kcat/Km [42] was 36.7 M⁻¹ s⁻¹, the kcat/Km [43] was 7 M⁻¹ s⁻¹ and the kcat/Km [44] was 7.67 M⁻¹ s⁻¹. It also gave a kcat/Km [45] of 11.5 M⁻¹ s⁻¹ and a kcat/Km [46] of 103 M⁻¹ s⁻¹.
